Source: ChEMBL document CHEMBL1128452, “Pseudodipeptide inhibitors of protein farnesyltransferase” (J Med Chem, 1995)
Peptide text beside a SMILES is read from it. * marks the point of attachment. NHPhenethyl = c1ccc(CCN*)cc1

Columns and labels:
[1] = target: Protein farnesyltransferase (Bos taurus, UniProt P29702+P49355); test: In vitro concentration required to reduce Farnesyltransferase catalyzed incorporation of [3H]FPP into recombinant Ha-Ras protein by 50%; format: protein-complex assay
Method in brief: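 Farnesyltransferase was purified from bovine brain and used at ca. 1 nM. It was incubated with compound, [³H]FPP and recombinant Harvey-Ras. Total protein was acid-precipitated and Ras-bound label counted by scintillation. IC50 is the concentration halving incorporation relative to a no-inhibitor control. Values are mean ± SEM of the stated number of determinations, or a single determination estimated reliable within 2-fold.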

NIH3T3 = test: Highest nontoxic concentration for cultured NIH 3T3 cells assessed by MTT staining.; format: functional, Mus musculus
Method in brief: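 NIH 3T3 cells exposed to compound for 48 h. Viability read by MTT staining. The value reported is the highest concentration the cells tolerated without toxicity.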

[2] = target: Geranylgeranyl transferase type I (Bos taurus, UniProt P29702+Q5EAD5); test: Inhibition of bovine Geranylgeranyl transferase type I; format: protein-complex assay

| IC50 [1] [nM] | IC50 [2] [nM] | SMILES | Cytotoxic endpoint (NIH3T3) [µM] |
| --- | --- | --- | --- |
| 900 | – | CCCC[C@H](NC[C@@H](N)CS)C(=O)NCc1ccccc1 | – |
| – | 100000 | CCC(C)[C@H](NC[C@@H](N)CS)C(=O)NCCC(C)C (stereo partly specified) | – |
| 46 | 6200 | CCC(C)[C@H](NC[C@@H](N)CS)C(=O)Nc1cccc(C)c1 (stereo partly specified) | 25 |
| 120 | 30000 | CCC(C)[C@H](NC[C@@H](N)CS)C(=O)NCc1ccc(C)cc1C (stereo partly specified) | 10 |
| > 10000 | – | CCC(C)[C@H](NC(=O)CCS)C(=O)NCCc1ccccc1 (stereo partly specified) | 10 |
| 97 | 10000 | CCC(C)[C@H](NC[C@@H](N)CS)C(=O)NCc1ccc(Cl)cc1Cl (stereo partly specified) | 10 |
| 707 | – | CCC(C)[C@H](NC[C@@H](N)CS)C(=O)NCCc1ccccc1 (stereo partly specified) | 10 |
| 450 | 86000 | CCC(C)[C@H](NC[C@@H](N)CS)C(=O)NCc1ccccc1 (stereo partly specified) | – |
| > 10000 | – | CCC(C)[C@H](NC[C@H](C)N)C(=O)NCCc1ccccc1 (stereo partly specified) | >100 |
| 23 | 6800 | CCC(C)[C@H](NC[C@@H](N)CS)C(=O)NCc1cccc(Cl)c1Cl (stereo partly specified) | 5 |
| 1000 | – | CCC(C)[C@H](NC[C@@H](N)CS)C(=O)NCc1cccc(C)c1 (stereo partly specified) | 25 |

The next lines start with the molecule.

| SMILES | IC50 [1] [nM] | IC50 [2] [nM] | Cytotoxic endpoint (NIH3T3) [µM] |
| --- | --- | --- | --- |
| CCC(C)[C@@H](CNCCc1ccccc1)NC[C@@H](N)CS (stereo partly specified) | – | – | 10 |
| CCC(C)[C@H](NC[C@@H](N)CS)C(=O)Nc1ccc(C)cc1C (stereo partly specified) | 60 | – | 5 |
| CC[C@H](C)[C@H](NC(=O)[C@@H](N)CS)C(=O)NCCc1ccccc1 (H-Cys-Ile-NHPhenethyl) | 1000 | – | >100 |
| CCC(C)[C@H](NC[C@@H](N)CS)C(=O)NCc1ccc(OC)cc1 (stereo partly specified) | 660 | – | 50 |
| CCC(C)[C@H](NC[C@@H](N)CS)C(=O)N(C)Cc1ccccc1 (stereo partly specified) | 945 | – | – |
| CCC(C)[C@H](NC[C@@H](N)CS)C(=O)Nc1cccc(C)c1C (stereo partly specified) | 40 | 8200 | 10 |
| CCC[C@H](NC[C@@H](N)CS)C(=O)NCc1ccccc1 | 600 | – | – |
| CCC(C)[C@H](NC[C@@H](N)CS)C(=O)NCCCc1ccccc1 (stereo partly specified) | 350 | – | – |
| CCC(C)[C@H](NC[C@@H](N)CS)C(=O)Nc1ccccc1 (stereo partly specified) | 70 | – | – |
| CC[C@H](NC[C@@H](N)CS)C(=O)NCc1ccccc1 | 1100 | – | – |
| CCC(C)[C@H](NC[C@@H](N)CS)C(=O)NCc1ccc(S(N)(=O)=O)cc1 (stereo partly specified) | 400 | 21000 | 100 |
| CCC(C)[C@@H](CNCCc1ccccc1)NC(=O)[C@@H](N)CS (stereo partly specified) | 9000 | – | – |
| CCC(C)[C@H](NC[C@@H](N)CS)C(=O)NC(CO)Cc1ccccc1 (stereo partly specified) | 370 | – | – |
| C[C@H](NC[C@@H](N)CS)C(=O)NCc1ccccc1 | 2000 | – | – |
| CCCCN(Cc1ccccc1)C(=O)[C@@H](NC[C@@H](N)CS)C(C)CC (stereo partly specified) | 1300 | – | – |
